SENP6 inh: SENP6 protease inhibitors, primary screen, biochemical, luminescence, uHTS; inhibition, % at 10 µM; Recombinant SENP6 catalytic domain, aminoluciferin luminescence; 330,000 tested, 1.8% active; Sentrin-specific protease 6 (Homo sapiens), Q9GZR1;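 active = inhibition above about 50% at the single tested dose, limit read from the data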;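 note: plate controls were DMSO wells with enzyme for no effect and DMSO wells lacking enzyme for full effect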
SENP8 block-1: human SENP8 protease inhibitors, primary screen, biochemical, fluorescence, Nedd8 protein substrate, uHTS. inhibition, % at 20 µM. AID 602440, 2012. recombinant SENP8. 360,000 tested, 0.64% active. Sentrin-specific protease 8 (Homo sapiens), Q96LD8; in the data active = inhibition mostly above about 40%, no sharp cut-off; inactive = mostly below about 27%
Target sequence (Q96LD8 whole entry, looked up): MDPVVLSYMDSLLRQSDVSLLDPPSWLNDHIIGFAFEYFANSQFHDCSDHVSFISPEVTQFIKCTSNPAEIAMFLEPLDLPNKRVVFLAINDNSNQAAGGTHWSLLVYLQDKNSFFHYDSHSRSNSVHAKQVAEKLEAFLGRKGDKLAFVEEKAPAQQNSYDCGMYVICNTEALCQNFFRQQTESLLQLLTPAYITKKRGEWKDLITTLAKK
SENP8 block-2: SENP8 protease inhibitors, primary screen, biochemical, luminescence; inhibition, % at 10 µM; 330,000 tested, 1.2% active; purified SENP8, Z-RLRGG-aminoluciferin cleavage; in the data active = inhibition above about 50%
SENP1 inh: human SENP1 catalytic domain inhibitors, primary screen, biochemical, FRET, uHTS. 360,000 tested, 0.21% active. AID 624204, 2012. recombinant SENP1 catalytic domain, CyPet-SUMO1-YPet FRET cleavage. inhibition, % at 10 µM;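 active = inhibition at least 30% at 10 µM, raw YFP signal under a set limit, fluorescence ratio 0.5 to 1.5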;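 note: 0% = enzyme with DMSO and 100% = no enzyme wells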
Target sequence (Q9P0U3 419-644 limits assumed): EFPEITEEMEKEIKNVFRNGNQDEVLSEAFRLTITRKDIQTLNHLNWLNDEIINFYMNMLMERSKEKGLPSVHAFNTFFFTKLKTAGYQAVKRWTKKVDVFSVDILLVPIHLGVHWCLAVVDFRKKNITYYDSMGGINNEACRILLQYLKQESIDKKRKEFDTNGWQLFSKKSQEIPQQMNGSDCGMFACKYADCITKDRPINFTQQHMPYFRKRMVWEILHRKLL
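Material – human SENP1 catalytic domain · Input – SENP1 enzyme, 20 pM final · Compound dosing – single concentration of 10 µM compound, 0.5% DMSO final · Timing – enzyme reaction for 50 min at room temperature, dark · Measured by – FRET fluorescence in CFP and YFP emission channels · Control set – no-enzyme wells low, DMSO-plus-enzyme wells high control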
SENP7 block: SENP7 protease inhibitors, primary screen, biochemical, luminescence, uHTS | recombinant SENP7, Z-RLRGG-aminoluciferin luminescence, 40 min | inhibition, % at 5 µM | 330,000 tested, 1.5% active | AID 434973, 2010;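 active = inhibition above about 50% at the single test dose, limit read from the data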;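 note: plate controls were DMSO with enzyme for no effect and no enzyme buffer wells for full effect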
Apaf1 inhib: inhibitors of human Apaf-1 apoptosome, primary screen, biochemical, DEVD-Rh110 fluorescence, uHTS. 330,000 tested, 0.71% active. inhibition, % at 20 µM. reconstituted apoptosome caspase-3 activity; active = inhibition of at least 40% at 20 µM;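 note: plate controls were DMSO wells for no effect and DEVD-CHO caspase inhibitor wells for full effect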
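Material: cell-free apoptosome with Apaf-1, procaspase-3 and caspase-9; Buffer or medium: Hepes pH 7.5 with detergent and BSA; Reagent: cytochrome c trigger plus (Z-DEVD)2-Rh110 caspase-3 substrate; Times: compound with Apaf-1, dATP, procaspase-3 30 min, then 50 min reaction, room temperature; Technique: Rh110 fluorescence intensity.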
SENP8 conf: human SENP8 protease inhibitors, confirmation, biochemical, Nedd8 protein substrate, single concentration | AID 624319, 2012 | shares compounds with SENP8 block-1 | purified SENP8, Nedd8-AMC/pro-Nedd8 cleavage fluorescence, 30 min | inhibition, % at 25 µM | 1,400 tested, 15% active; in the data active = inhibition mostly above about 39%, no sharp cut-off; inactive = mostly below about 34%
Numbers without * were called inactive; i = inactive; . = not tested or not shown. Sampled rows, rich in hits. Any-hit rate of the full collection: about 2.9%.

SMILES	SENP6 inh	SENP8 block-1	SENP8 block-2	SENP1 inh	SENP7 block	Apaf1 inhib	SENP8 conf
COc1ccc(CNCc2c(F)cccc2F)cc1OC	7	9	4	0	-1	-11	.
Oc1ccc(N2CCN(Cc3ccc(OCCCN4CCCCC4)cc3)CC2)cc1	9	40*	-3	-6	-9	14	13
O=C(O)CC1c2ccccc2CCN1S(=O)(=O)c1cccs1 (stereo unspecified)	-16	43*	-3	2	-6	-22	-9
COC(=O)C[C@@H]1CC[C@H](NC(=O)CC2CC2)[C@@H](CO)O1	.	19	.	1	.	.	.
CCCC[n+]1ccn(-c2nc3ccccc3nc2[N-]S(=O)(=O)c2ccc(Cl)cc2)c1	-1	-494	1	-95	-2	-12	.
CC(C)(C)c1cc(=O)n(-c2ccccc2)[nH]1	.	87*	.	1	.	.	27
O=C(Nc1cccnc1)c1ccc(CN2CCc3ccccc3C2)cc1	-14	51*	-9	-4	-4	7	34
Oc1ccc(Br)cc1-c1cc(-c2ccccc2Cl)[nH]n1	-26	42*	-26	1	-11	15	17
CCOc1ccccc1C(=O)N(CCC(=O)OC)c1ccccn1	-9	43*	-4	1	-5	-3	16
C(=N\NC(=Nc1ccccc1)c1ccccn1)/c1ccccn1	0	40*	4	-1	0	-32	3
CCn1cc(/C=C(\NC(=O)c2ccccc2OC)C(=O)NCCN2CCOCC2)c2ccccc21	.	-7	.	-5	.	.	.
Cc1c(C(=O)NCc2ccccc2C(F)(F)F)sc(=O)n1Cc1ccc2c(c1)OCO2	.	9	.	-2	.	.	.
Cc1cccc(C)c1NC(=O)c1ccc([N+](=O)[O-])s1	42	29*	1	-2	-7	-4	10
O=C(Nc1ccc(Br)cc1F)c1ccc2nsnc2c1	-4	13	-14	3	27	0	.
CC(=O)N/N=C(\C)C1COc2ccccc2O1 (stereo unspecified)	-3	41*	5	1	5	-22	6
COC/C=C/C1=CC2=CC(=O)C(C)(OC(=O)c3cnc4ccccc4n3)C(=O)C2=CN1Cc1ccccc1 (stereo unspecified)	19	45*	2	-33	1	32	26
C[C@@H]1CN(c2nc3nonc3nc2N2CCSCC2)C[C@H](C)O1	-4	41*	1	2	-5	-5	19
COc1cccc2cc(C(=O)NCc3ccccc3)c(=N)oc12	-6	-15	-6	2	-11	32	.
COc1ccc(NC2CS(=O)(=O)CC2NCc2ccccc2)cc1 (stereo unspecified)	7	40*	-3	-2	3	1	15
C[C@H](CO)N1C[C@H](C)[C@H](CN(C)Cc2cccc(C(F)(F)F)c2)OCc2ccccc2-c2c(n(C)c3ccccc23)C1=O	.	13	.	0	.	.	.
CC(=O)NS(=O)(=O)c1ccc(NC(=O)c2ccccn2)cc1	-15	12	2	-1	2	-17	.
Cc1cc(C)c2nc(-n3nc(C)cc3N)cc(C)c2c1	11	4	-4	-1	-2	7	.
Cc1cc(N/N=C/c2ccc(O)cc2O)nc(N2CCOCC2)n1	0	-32	-2	-21	6	31	.
OC(c1ccc(Cl)c(F)c1)c1ncc(-c2cccc3ccccc23)[nH]1 (stereo unspecified)	.	-328	.	1	.	.	.
Cn1c(=O)c2c(nc(Br)n2C)n(C)c1=O	-5	41*	-5	-1	-2	18	0
SMILES	SENP6 inh	SENP8 block-1	SENP8 block-2	SENP1 inh	SENP7 block	Apaf1 inhib	SENP8 conf
O=c1cc(-c2ccc(Cl)cc2)[nH][nH]1	11	43*	-2	-2	7	7	33
Cc1nn(-c2ccccc2)c(Cl)c1/C=N/NC(=O)c1ccncc1	-50	9	-13	2	-10	8	.
COc1ccc2cc(C(=O)NCc3ccco3)c(=O)oc2c1	-12	i	-7	-165	-5	7	.
Cc1nc2nc(C(F)(F)F)[nH]c2nc1C	.	-15	.	-3	.	.	.
Cc1ccc(NC2CNC(=O)NC2=O)cc1C (stereo unspecified)	.	7	.	6	.	.	.
NNc1nnc2c3cc(F)ccc3n(Cc3ccccc3)c2n1	11	37*	-4	1	-10	11	14
OCCNCc1cc(Br)ccc1OCc1ccc(Cl)cc1Cl	.	42*	.	-50	.	.	11
CCN(CC(=O)Nc1c(F)cccc1F)C(=O)c1ccc(=O)n(C)n1	.	3	.	3	.	.	.
CCOc1cc(CNc2ccc(OC)cc2)cc(Br)c1OCC(=O)NC(C)(C)C	8	47*	8	1	2	20	24
COc1ccc(NC(=S)NC(NC(=O)c2cccc3ccccc23)C(Cl)(Cl)Cl)c([N+](=O)[O-])c1 (stereo unspecified)	-22	16	-2	1	5	8	.
COC(=O)CCC(=O)OC1(C)C(=O)C=C2C=C3CCCN3C=C2C1=O (stereo unspecified)	11	53*	6	-15	3	16	47*
CN(N=Cc1ccccc1)C(=S)Nc1ccccc1	.	43*	.	0	.	.	19
CCn1cc(/C=C(\NC(=O)c2cc(OC)c(OC)c(OC)c2)C(=O)N2CCOCC2)c2ccccc21	.	-1	.	-5	.	.	.
Cc1ccc(C(=O)NN2C(=O)C3C4c5ccccc5C(c5ccccc54)C3C2=O)cc1 (stereo unspecified)	7	45*	-4	0	3	23	17
CC(C)(C)NC(=O)NC(=O)C[n+]1ccc(Cc2ccc([N+](=O)[O-])cc2)cc1	15	50*	10	3	7	8	17
CCNC(=O)C1CCCN(C(=O)c2cc(F)cc(F)c2)CC1 (stereo unspecified)	.	18	.	4	.	.	.
O=C(O)c1cccc(-c2ccc(/C=N/Nc3ccc([N+](=O)[O-])cc3)o2)c1	6	-17	-6	-49	9	14	.

High-throughput results deposited in PubChem by Sanford-Burnham Center for Chemical Genomics.
